Source: PubChem BioAssay AID493091 (Sanford-Burnham Center for Chemical Genomics, 2011)
The whole screen tested about 340,000 compounds, of which about 3,000 (0.88%) were called active. What follows is part of a selection rich in actives, with near analogues and random picks from the rest. Values without a mark were called inactive.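 The calls were made as follows: active = inhibition above about 50% at 20 µM (limit read from the data); inactive = the rest.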 Non-standard residues stand in square brackets, D forms with d. Residues, ends and D or L forms follow the SMILES beside them. ξ: configuration not given here. ξM = CSCCC(N)C(=O)O

Target: Carboxy-terminal domain RNA polymerase II polypeptide A small phosphatase 1 (Homo sapiens) (UniProt Q9GZU7)
Sequence (Q9GZU7 76-261 limits assumed): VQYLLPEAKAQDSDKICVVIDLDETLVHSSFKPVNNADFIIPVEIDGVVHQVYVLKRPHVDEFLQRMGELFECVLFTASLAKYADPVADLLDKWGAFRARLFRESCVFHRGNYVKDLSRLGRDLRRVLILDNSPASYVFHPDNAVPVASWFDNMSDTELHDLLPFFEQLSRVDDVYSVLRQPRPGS
Experiment: Scp-1 phosphatase inhibitors, primary screen, biochemical, colorimetric, uHTS (AID 493091);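 also: plate controls were DMSO wells with enzyme for no effect and wells lacking enzyme for full effect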
Conditions: Recombinant Scp1, phosphopeptide, malachite green phosphate absorbance; at 20 µM; hits give high values
In short: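 Assay system: SCP-1 catalytic fragment, aa 76-261 | Buffer or medium: Tris acetate buffer pH 5.5 with MgCl2 and Tween-20 | Compound: One concentration, 20 µM, with 1.0% DMSO | Also added: Phospho 17-mer peptide substrate | Signal: Absorbance at 630 nm | Incubation: 45 min enzyme reaction at room temperature | Measure: % inhibition of SCP-1 phosphate liberation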

| SMILES | inhibition |
| --- | --- |
| CN(CCOc1ccccc1)C(=O)c1cc(-c2ccco2)nc2ccccc12 | 49% |
| CCOC(=O)C1CCN(S(=O)(=O)c2c(C)noc2C)CC1 | -4.7% |
| CCCCCN1CC(O)=C(c2nc(-c3ccc(Cl)cc3)cs2)C1=N | 94.9% (active) |
| CC(C)C(=O)NC(NC(=S)NC1CCS(=O)(=O)C1)C(Cl)(Cl)Cl (stereo not given) | -9.76% |
| COc1cccc(NC(=O)CN(C)C(=O)/C=C/c2cc(OC)ccc2OC)c1 | -9.57% |
| N#Cc1c(N2CCCCC2)nc(N)c2c(N)nc(SCC(=O)O)cc12 | 65.9% (active) |
| C[n+]1ccc(C(=O)NCc2ccccc2)cc1 | 92.7% (active) |
| O=C(NCc1cccc(Cl)c1)C1CCN(c2nnc(N3CCCC3=O)s2)CC1 | -6.55% |
| COC(=O)CNC(=O)C(CCSC)NC(C)=O (stereo not given) (Ac-[ξM]-Gly-OMe) | 50.3% (active) |
| Cc1ccc(C)c(NC(=S)NNC(=S)Nc2ccc(C(C)C)cc2)c1 | 3.22% |
| CC12CCC(C(=O)N3CCN(c4ncccn4)CC3)(c3nc4ccccc4nc31)C2(C)C (stereo not given) | -9.3% |
| COc1ccc2[nH]c3c(C)c4cc[n+](C)cc4c(C)c3c2c1 | 64.5% (active) |
| ON=C1/C(=N\O)CC2(C/C1=N/O)OCCO2 | 58% (active) |
| Cc1ccc(Cc2nnc(SCC(=O)Nc3ccccc3C)[nH]c2=O)cc1 | 16.3% |
| Cc1ccc(C(=O)NNC(=O)c2ccc3c(c2)OCCO3)cc1 | -11.5% |
| CCn1c(=S)sc2c(=O)n(CC(=O)Nc3cccc(Br)c3)c(C)nc21 | -11% |
| COC(=O)C[n+]1cccc2ccccc21 | 105% (active) |
| N#CCCN1CCN(S(=O)(=O)c2ccc(S(=O)(=O)NC3CCCCC3)cc2)CC1 | -9.7% |
| CCNC(=O)COc1cc(C)c(Br)c(C)c1 | -2.07% |
| C=CCOc1ccc(/C=C/C(=O)OCC(=O)NC(C)c2ccc(F)cc2)cc1 (stereo not given) | 1.27% |
| Cc1c(-c2nn(C)c(=O)c3ccccc23)oc2ccc(F)cc2c1=O | 3.62% |
| COc1ccccc1OCCNC(=O)C(CCSC)NC(=O)COc1ccccc1 (stereo not given) | -8.06% |
| Brc1ccc(-c2nnc(-c3ccccc3)o2)o1 | 2.87% |

| SMILES | inhibition |
| --- | --- |
| CC1CCCCC1NC(=O)c1cn(C)c2ccc(S(=O)(=O)N3CCOCC3)cc2c1=O (stereo not given) | -8.17% |
| CCOc1ccc(OCC)c(NC(=O)CCS(=O)(=O)c2ccc(C)cc2)c1 | -14.2% |
| NC(=O)CCN1CCN(S(=O)(=O)/C=C/c2ccccc2)CC1 | 5.89% |
| Cc1ccc(NC(=S)N2CCN(c3ncccn3)CC2)cc1C | 4.95% |
| CCOC(=O)C1CCCN(C(=O)c2ccc(CS(=O)(=O)c3ccc(Br)cc3)o2)C1 (stereo not given) | 5.99% |
| Cc1cc(C)nc(NS(=O)(=O)c2ccc(N3C(=O)C4CCCCC4C3=O)cc2)n1 (stereo not given) | -3.6% |
| O=C(N/C(=C\c1ccc(F)cc1)C(=O)N1CCCCCC1)c1ccccc1 | -0.73% |
| O=C(c1cc(S(=O)(=O)N2CCOCC2)ccc1Cl)N1CCOCC1 | -9.49% |
| CCOC(=O)C1=C(C)c2ccccc2OC1C(=O)OCC (stereo not given) | -1.33% |
| CCSC1=C(C#N)C(=O)n2c1cc1c2CCCC1 | -1.97% |
| Cc1ccc2nc3c(cc(C(=O)NCCc4ccccc4)c(=N)n3CC3CCCO3)c(=O)n2c1 (stereo not given) | 1.78% |
| O=C(N/N=C/c1ccc(Br)o1)c1cncc(Br)c1 | 0.65% |
| COC(=O)c1ccc(SCc2ccccc2)nc1 | -6.97% |
| COc1ccc2[nH]c(C(=O)N3CCN(C)CC3)c(C)c2c1 | -4.55% |
| CCOc1ccccc1/C=c1\sc2nc(-c3ccco3)nn2c1=O | 78% (active) |
| O=C(c1ccc2c(c1)OCO2)N1CCN(C(=O)c2ccco2)CC1 | -10.7% |
| Cc1c(C)c2ccc(OCC(=O)N3CCC(C(=O)O)CC3)c(C)c2oc1=O | 1.4% |
| CC1CCC(NC(=O)CNC(=O)c2ccc3ccccc3c2)CC1 (stereo not given) | -3.85% |
| Cc1ccc(NC(=O)C(=O)NCc2ccco2)c(C)c1 | -2.49% |
| O=C(CCc1n[nH]c(=O)[nH]c1=O)N/N=C/c1ccc(Br)o1 | 2.94% |
| O=C(NNC(=O)c1ccccc1[N+](=O)[O-])Nc1ccccc1C(F)(F)F | 0.19% |
| Cc1ncn2cc(-c3ccc(Cl)cc3Cl)[nH]c(=O)c12 | -6.56% |
| O=C(O)c1ccc(NS(=O)(=O)c2cccc3nsnc23)cc1 | -2.95% |

| SMILES | inhibition |
| --- | --- |
| O=C(CSc1ccc(/C=N/NC(=O)c2cccc(F)c2)o1)Nc1ccccc1 | -3.74% |
| O=C(CN1CCN(S(=O)(=O)/C=C/c2ccccc2)CC1)NC(=O)NCc1ccco1 | 52.3% (active) |
| Cc1ccc(S(=O)(=O)NCC(=O)N2CCOCCOCCOCCOCC2)cc1 | -7.08% |
| CC(=O)c1ccc(NC(=O)CSc2nc3ccccc3c(=O)n2CCCN2CCOCC2)cc1 | -7.5% |
| Nc1ccc(C(=O)NCc2ccccc2)cc1 | -1.69% |
| Cc1cc(=O)oc2c1c(C)nn2-c1ccc(Cl)cc1 | -6.94% |
| COc1cc2c(cc1OC)C1C(=O)c3cc(OS(C)(=O)=O)c(OC)cc3C1N(C)C2=O (stereo not given) | 7.12% |
| Cc1ccc(/C=C/C(=O)Nc2cc(S(=O)(=O)N3CCCCCC3)ccc2OCC(F)(F)F)o1 | -9.11% |
| Cc1ccsc1-c1nc(CSCC(=O)NCCN2CCCC2)c(C)o1 | -6.12% |
| C#CCOCCOCCOCCNc1nc(N2CCN(C(=O)Cn3cc(CCO)nn3)CC2)nc(N2CCN(C(=O)Cn3cc(CCCN=C(N)N)nn3)CC2)n1 | 4.14% |
| Cc1sc2nc(CSCC(=O)NC3CCCCC3)[nH]c(=O)c2c1C | 1.62% |
| Nc1ccc2nc3c(=O)[nH]c(=S)[nH]c3nc2c1 | 78.4% (active) |
| O=C(N/N=C/c1ccco1)c1ccc(C(=O)N/N=C/c2ccco2)o1 | 83.9% (active) |
| O=C(CN1CCN(c2ccc(Cl)cc2)CC1)NCc1cccs1 | 3.78% |
| Cc1ccc(CCCOC(=O)C[N+]2(C)CCCC2)cc1 | 101% (active) |
| CC(=O)c1sc2nc(SCC(=O)N3CCCCC3)[nH]c(=O)c2c1C | 7.94% |
| COc1ccc(/C=C/CN2CCCC(C(=O)c3cc(F)ccc3F)C2)cc1 (stereo not given) | -4.6% |
| CCC(C)NC(=O)N[C@@H](CCSC)C(=O)O (stereo not given in full) | -4.53% |
| CN(CCC1CCOCC1)Cc1cn[nH]c1-c1ccc(-c2ccccc2)cc1 | -1.75% |
| Cn1c(N)c(C(=O)COC(=O)c2ccc3ccccc3c2)c(=O)n(C)c1=O | 53% (active) |
| COc1ccc(Cl)cc1NC(=O)CCS(=O)(=O)c1ccc(Br)cc1 | 94.5% (active) |
| CCOC(=O)C1CCCN(C(=O)CN(c2ccc(OC)cc2)S(=O)(=O)c2c(C)noc2C)C1 (stereo not given) | 57.4% (active) |
| CC(C)=CCN1CCN(Cc2cc3ccccc3[nH]2)CC1CCO (stereo not given) | -3.55% |

| SMILES | inhibition |
| --- | --- |
| O=C(COc1ccc(/C=N/NC(=O)c2ccc(O)cc2)cc1)Nc1ccc([N+](=O)[O-])cc1 | -4.15% |
| Cc1noc(C)c1-c1ccc2ncnc(NC(C)c3ccco3)c2c1 (stereo not given) | 8.09% |
| CCN(C(=O)COc1ccc(C(=O)c2ccccc2)cc1)c1ccccc1 | -3.83% |
| NC(=O)c1nsc(C(=O)N(CCCN2CCOCC2)C(C(=O)NC2CCCCC2)c2ccc(Cl)cc2)c1N (stereo not given) | -5.84% |
| Nc1ccc2c(c1)C(=Cc1cccnc1)c1ccccc1-2 | -0.04% |
| CC(C)CCOc1ccc(C(=O)C[N+]2(C)CCOCC2)cc1 | 51% (active) |
| O/N=C1\CC2(Cc3nonc31)OCCO2 | -5.88% |
| O=C(COC(=O)c1cnccn1)Nc1cccc2ccccc12 | -9.56% |
| COc1ccc(OC)c(NC(=O)CSc2nc(N)c(-c3ccccc3)c(=O)[nH]2)c1 | 3.19% |
| Cc1cc2occ(CC(=O)NNC(=O)c3ccccc3F)c2cc1C | -10.5% |
| Cc1cc(C)nc(SCc2cn3c(C)cc(C)nc3n2)n1 | -3.52% |
| C[C@H](NC(=O)c1nc[nH]c1C(=O)NCC(=O)OC(C)(C)C)C(=O)OCc1ccccc1 | -3.03% |
| Cc1onc(-c2c(F)cccc2Cl)c1C(=O)Nc1cccc(S(=O)(=O)N2CCCCC2)c1 | -7.5% |
| Nc1ncc(CN2CCCC(C(=O)Nc3ccc(-c4ccco4)cc3)C2)cn1 (stereo not given) | -3.44% |
| NC(=O)C1=C[C@H](c2csc3ccccc23)C[C@H](OCc2ccc(CO)cc2)O1 | -0.48% |
| Cc1c([N+](=O)[O-])c(N)nn1C | 51% (active) |
| C[C@@H]1CN([C@H](C)CO)C(=O)c2cc(NC(=O)NC3CCCCC3)ccc2O[C@H]1CN(C)S(C)(=O)=O | -8.19% |
| CC(=O)Nc1ccc(OCC(O)CN2CCN(c3ccccc3Cl)CC2)cc1 (stereo not given) | 0.19% |
| Cc1ccc(OC(=O)c2ccccc2C(=O)OCC(F)(F)C(F)F)cc1 | -9.39% |
| O=C(NNS(=O)(=O)c1ccc([N+](=O)[O-])cc1)C1CCCCC1 | -6.14% |
| Cc1ccc(C(=O)O)cc1-c1ccc(/C=C2\SC(=O)N(CC(=O)Nc3ccc4c(c3)OCO4)C2=O)o1 | 94.1% (active) |
